In brackets after ≈: the same amount, converted by molar mass.
Assays:
Type in all cases: functional
Escherichia coli [1] = experiment: Antibacterial activity against marA-overproducing Escherichia coli CR1000 harboring inactivated metV gene assessed as MarA-mediated multidrug resistance level by measuring fold change in MIC relative to MarA-deficient Escherichia coli CR2000
Procedure, shortened: (§1)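 Each inactivated gene was transferred into both the ΔmarR (CR1000) and the ΔmarRA (CR2000) BW25113 backgrounds. Each derivative was grown overnight in LB and tested by Etest on Mueller-Hinton plates, read after 20 h at 37°C, against cefoxitin, norfloxacin, chloramphenicol and minocycline. The MarA-mediated level compares the MIC in the ΔmarR derivative with the MIC in the matching ΔmarRA derivative.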

Escherichia coli [2] = experiment: Antibacterial activity against marA-overproducing Escherichia coli CR1000 harboring inactivated yfdG gene assessed as MarA-mediated multidrug resistance level by measuring fold change in MIC relative to MarA-deficient Escherichia coli CR2000; procedure, shortened: as §1
Escherichia coli [3] = experiment: Antibacterial activity against marA-overproducing Escherichia coli CR1000 harboring inactivated nikD gene assessed as MarA-mediated multidrug resistance level by measuring fold change in MIC relative to MarA-deficient Escherichia coli CR2000; procedure, shortened: as §1
Escherichia coli [4] = experiment: Antibacterial activity against marA-overproducing Escherichia coli CR1000 harboring inactivated ynfE gene assessed as MarA-mediated multidrug resistance level by measuring fold change in MIC relative to MarA-deficient Escherichia coli CR2000; procedure, shortened: as §1
Escherichia coli [5] = experiment: Antibacterial activity against marA-overproducing Escherichia coli CR1000 harboring inactivated maoC gene assessed as MarA-mediated multidrug resistance level by measuring fold change in MIC relative to MarA-deficient Escherichia coli CR2000; procedure, shortened: as §1
Escherichia coli [6] = experiment: Ratio of MIC for marA-overproducing Escherichia coli CR1000 to MIC for MarA-deficient Escherichia coli CR2000
Procedure, shortened: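 MICs measured by Etest on Mueller-Hinton plates, read after 20 h at 37°C, for the ΔmarR strain (constitutive chromosomal marA overexpression) and the ΔmarRA strain (BW25113 background), both grown overnight in LB at 37°C. MarA-mediated MDR expressed as the ΔmarR/ΔmarRA MIC ratio.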

Escherichia coli [7] = experiment: Antibacterial activity against marA-overproducing Escherichia coli CR1000 harboring inactivated damX gene assessed as MarA-mediated multidrug resistance level by measuring fold decrease in MIC relative to MarA-deficient Escherichia coli CR2000; set-up: scale not given: the % may be the effect or the level left; procedure, shortened: as §1
Escherichia coli [8] = experiment: Antibacterial activity against wild-type Escherichia coli BW25113 after 20 hrs by Etest method; conditions: BW25113, 20 h
Procedure, shortened: (§2)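 MICs by Etest strips on Mueller-Hinton plates, following the manufacturer's specifications. Cells came from overnight liquid cultures in LB at 37°C with agitation. Plates were read after 20 h at 37°C. Antibiotics tested were cefoxitin, norfloxacin, chloramphenicol and minocycline.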

Escherichia coli [9] = experiment: Antibacterial activity against MarA-deficient Escherichia coli CR2000 after 20 hrs by Etest method; conditions: CR2000, 20 h
Procedure, shortened: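 Overnight LB-grown cultures (37°C, agitation) of the ΔmarRA strain (BW25113 background) tested on Mueller-Hinton plates with Etest strips per manufacturer's instructions. MIC read after 20 h at 37°C.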

Escherichia coli [10] = experiment: Antibacterial activity against marA-overproducing Escherichia coli CR1000 harboring inactivated yibLp gene assessed as MarA-mediated multidrug resistance level by measuring fold change in MIC relative to MarA-deficient Escherichia coli CR2000; procedure, shortened: as §1
Escherichia coli [11] = experiment: Antibacterial activity against marA-overproducing Escherichia coli CR1000 harboring inactivated recD gene assessed as MarA-mediated multidrug resistance level by measuring fold change in MIC relative to MarA-deficient Escherichia coli CR2000; procedure, shortened: as §1
Escherichia coli [12] = experiment: Antibacterial activity against marA-overproducing Escherichia coli CR1000 harboring inactivated mhpT gene assessed as MarA-mediated multidrug resistance level by measuring fold change in MIC relative to MarA-deficient Escherichia coli CR2000; procedure, shortened: as §1
Escherichia coli [13] = experiment: Antibacterial activity against marA-overproducing Escherichia coli CR1000 harboring inactivated cspGp gene assessed as MarA-mediated multidrug resistance level by measuring fold change in MIC relative to MarA-deficient Escherichia coli CR2000; procedure, shortened: as §1
Escherichia coli [14] = experiment: Antibacterial activity against marA-overproducing Escherichia coli CR1000 harboring inactivated metL gene assessed as MarA-mediated multidrug resistance level by measuring fold change in MIC relative to MarA-deficient Escherichia coli CR2000; procedure, shortened: as §1
Escherichia coli [15] = experiment: Antibacterial activity against marA-overproducing Escherichia coli CR1000 harboring inactivated acrA gene assessed as MarA-mediated multidrug resistance level by measuring fold decrease in MIC relative to MarA-deficient Escherichia coli CR2000; set-up: scale not given: the % may be the effect or the level left; procedure, shortened: as §1
Escherichia coli [16] = experiment: Antibacterial activity against MarA-overexpressing Escherichia coli CR1000 after 20 hrs by Etest method; conditions: CR1000, 20 h; procedure, shortened: as §2
Escherichia coli [17] = experiment: Antibacterial activity against marA-overproducing Escherichia coli CR1000 harboring inactivated appA gene assessed as MarA-mediated multidrug resistance level by measuring fold change in MIC relative to MarA-deficient Escherichia coli CR2000; procedure, shortened: as §1
Escherichia coli [18] = experiment: Antibacterial activity against marA-overproducing Escherichia coli CR1000 harboring inactivated acrB gene assessed as MarA-mediated multidrug resistance level by measuring fold decrease in MIC relative to MarA-deficient Escherichia coli CR2000; set-up: scale not given: the % may be the effect or the level left; procedure, shortened: as §1
Escherichia coli [19] = experiment: Antibacterial activity against marA-overproducing Escherichia coli CR1000 harboring inactivated crp gene assessed as MarA-mediated multidrug resistance level by measuring fold change in MIC relative to MarA-deficient Escherichia coli CR2000; procedure, shortened: as §1
Escherichia coli [20] = experiment: Antibacterial activity against marA-overproducing Escherichia coli CR1000 harboring inactivated cyaA gene assessed as MarA-mediated multidrug resistance level by measuring fold decrease in MIC relative to MarA-deficient Escherichia coli CR2000; set-up: scale not given: the % may be the effect or the level left; procedure, shortened: as §1
Escherichia coli [21] = experiment: Antibacterial activity against marA-overproducing Escherichia coli CR1000 harboring inactivated ompR gene assessed as MarA-mediated multidrug resistance level by measuring fold change in MIC relative to MarA-deficient Escherichia coli CR2000; procedure, shortened: as §1
Escherichia coli [22] = experiment: Antibacterial activity against marA-overproducing Escherichia coli CR1000 harboring inactivated tolC gene assessed as MarA-mediated multidrug resistance level by measuring fold decrease in MIC relative to MarA-deficient Escherichia coli CR2000; set-up: scale not given: the % may be the effect or the level left; procedure, shortened: as §1
Escherichia coli [23] = experiment: Antibacterial activity against marA-overproducing Escherichia coli CR1000 harboring inactivated yniDp gene assessed as MarA-mediated multidrug resistance level by measuring fold change in MIC relative to MarA-deficient Escherichia coli CR2000; procedure, shortened: as §1
Escherichia coli [24] = experiment: Antibacterial activity against marA-overproducing Escherichia coli CR1000 harboring inactivated treC gene assessed as MarA-mediated multidrug resistance level by measuring fold change in MIC relative to MarA-deficient Escherichia coli CR2000; procedure, shortened: as §1
Escherichia coli [25] = experiment: Antibacterial activity against marA-overproducing Escherichia coli CR1000 harboring inactivated hns gene assessed as MarA-mediated multidrug resistance level by measuring fold decrease in MIC relative to MarA-deficient Escherichia coli CR2000; set-up: scale not given: the % may be the effect or the level left; procedure, shortened: as §1
Escherichia coli [26] = experiment: Antibacterial activity against marA-overproducing Escherichia coli CR1000 harboring inactivated pcnB gene assessed as MarA-mediated multidrug resistance level by measuring fold decrease in MIC relative to MarA-deficient Escherichia coli CR2000; set-up: scale not given: the % may be the effect or the level left; procedure, shortened: as §1
Escherichia coli [27] = experiment: Antibacterial activity against marA-overproducing Escherichia coli CR1000 harboring inactivated degP gene assessed as MarA-mediated multidrug resistance level by measuring fold change in MIC relative to MarA-deficient Escherichia coli CR2000; procedure, shortened: as §1
Escherichia coli [28] = experiment: Antibacterial activity against marA-overproducing Escherichia coli CR1000 harboring inactivated alx gene assessed as MarA-mediated multidrug resistance level by measuring fold change in MIC relative to MarA-deficient Escherichia coli CR2000; procedure, shortened: as §1

CO[C@@]1(NC(=O)Cc2cccs2)C(=O)N2C(C(=O)O)=C(COC(N)=O)CS[C@@H]21 [CEFOXITIN]
Activity (Escherichia coli [1]): 74%
Activity (Escherichia coli [2]): 68%
Activity (Escherichia coli [3]): 68%
Activity (Escherichia coli [4]): 94%
Activity (Escherichia coli [5]): 100%
Ratio (Escherichia coli [6]): 3.3
Activity (Escherichia coli [7]): 40%
MIC (Escherichia coli [8]): 4 µg/mL (≈ 9.36 µM)
MIC (Escherichia coli [9]): 3.2 µg/mL (≈ 7.49 µM)
Activity (Escherichia coli [10]): 68%
Activity (Escherichia coli [11]): 80%
Activity (Escherichia coli [12]): 68%
Activity (Escherichia coli [13]): 54%
Activity (Escherichia coli [14]): 120%
Activity (Escherichia coli [15]): 16%
MIC (Escherichia coli [16]): 10.6 µg/mL (≈ 24.8 µM)
Activity (Escherichia coli [17]): 68%
Activity (Escherichia coli [18]): 6%
Activity (Escherichia coli [19]): 21%
Activity (Escherichia coli [20]): 43%
Activity (Escherichia coli [21]): 67%
Activity (Escherichia coli [22]): 0%
Activity (Escherichia coli [23]): 94%
Activity (Escherichia coli [24]): 94%
Activity (Escherichia coli [25]): 19%
Activity (Escherichia coli [26]): 10%
Activity (Escherichia coli [27]): 94%

O=C(N[C@H](CO)[C@H](O)c1ccc([N+](=O)[O-])cc1)C(Cl)Cl [CHLORAMPHENICOL]
Activity (Escherichia coli [1]): 75%
Activity (Escherichia coli [2]): 93%
Activity (Escherichia coli [3]): 50%
Activity (Escherichia coli [4]): 93%
Activity (Escherichia coli [5]): 75%
Ratio (Escherichia coli [6]): 3
Activity (Escherichia coli [7]): 50%
MIC (Escherichia coli [8]): 10.7 µg/mL (≈ 33.1 µM)
MIC (Escherichia coli [9]): 8.1 µg/mL (≈ 25.1 µM)
Activity (Escherichia coli [10]): 50%
Activity (Escherichia coli [11]): 50%
Activity (Escherichia coli [12]): 100%
Activity (Escherichia coli [13]): 93%
Activity (Escherichia coli [14]): 100%
Activity (Escherichia coli [15]): 8%
MIC (Escherichia coli [16]): 23.9 µg/mL (≈ 74 µM)
Activity (Escherichia coli [17]): 93%
Activity (Escherichia coli [18]): 8%
Activity (Escherichia coli [28]): 100%
Activity (Escherichia coli [19]): 29%
Activity (Escherichia coli [20]): 46%
Activity (Escherichia coli [21]): 93%
Activity (Escherichia coli [22]): 0%
Activity (Escherichia coli [23]): 125%
Activity (Escherichia coli [24]): 85%
Activity (Escherichia coli [25]): 20%
Activity (Escherichia coli [26]): 33%
Activity (Escherichia coli [27]): 50%

CN(C)c1ccc(O)c2c1C[C@H]1C[C@H]3[C@H](N(C)C)C(O)=C(C(N)=O)C(=O)[C@@]3(O)C(O)=C1C2=O [MINOCYCLINE]
Activity (Escherichia coli [1]): 65%
Activity (Escherichia coli [2]): 65%
Activity (Escherichia coli [3]): 125%
Activity (Escherichia coli [4]): 100%
Activity (Escherichia coli [5]): 40%
Ratio (Escherichia coli [6]): 2
Activity (Escherichia coli [7]): 30%
MIC (Escherichia coli [8]): 3.3 µg/mL (≈ 7.21 µM)
MIC (Escherichia coli [9]): 2.4 µg/mL (≈ 5.25 µM)
Activity (Escherichia coli [10]): 100%
Activity (Escherichia coli [11]): 65%
Activity (Escherichia coli [12]): 100%
Activity (Escherichia coli [13]): 75%
Activity (Escherichia coli [14]): 100%
Activity (Escherichia coli [15]): 40%
MIC (Escherichia coli [16]): 4.9 µg/mL (≈ 10.7 µM)
Activity (Escherichia coli [17]): 100%
Activity (Escherichia coli [18]): 40%
Activity (Escherichia coli [28]): 65%
Activity (Escherichia coli [19]): 38%
Activity (Escherichia coli [20]): 32%
Activity (Escherichia coli [21]): 100%
Activity (Escherichia coli [22]): 40%
Activity (Escherichia coli [23]): 50%
Activity (Escherichia coli [24]): 100%
Activity (Escherichia coli [25]): 35%
Activity (Escherichia coli [26]): 30%
Activity (Escherichia coli [27]): 100%

CCn1cc(C(=O)O)c(=O)c2cc(F)c(N3CCNCC3)cc21 [NORFLOXACIN]
Activity (Escherichia coli [1]): 91%
Activity (Escherichia coli [2]): 91%
Activity (Escherichia coli [3]): 68%
Activity (Escherichia coli [4]): 68%
Activity (Escherichia coli [5]): 61%
Ratio (Escherichia coli [6]): 3.1
Activity (Escherichia coli [7]): 46%
MIC (Escherichia coli [8]): 0.09 µg/mL (≈ 0.282 µM)
MIC (Escherichia coli [9]): 0.07 µg/mL (≈ 0.219 µM)
Activity (Escherichia coli [10]): 68%
Activity (Escherichia coli [11]): 77%
Activity (Escherichia coli [12]): 91%
Activity (Escherichia coli [13]): 91%
Activity (Escherichia coli [14]): 91%
Activity (Escherichia coli [15]): 0%
MIC (Escherichia coli [16]): 0.21 µg/mL (≈ 0.658 µM)
Activity (Escherichia coli [17]): 84%
Activity (Escherichia coli [18]): 9%
Activity (Escherichia coli [28]): 68%
Activity (Escherichia coli [19]): 33%
Activity (Escherichia coli [20]): 41%
Activity (Escherichia coli [21]): 77%
Activity (Escherichia coli [22]): 0%
Activity (Escherichia coli [23]): 77%
Activity (Escherichia coli [24]): 46%
Activity (Escherichia coli [25]): 23%
Activity (Escherichia coli [26]): 23%
Activity (Escherichia coli [27]): 91%
